Bioassay records as filed in PubChem BioAssay.
Only some compounds are listed: those with a hit (about 2.4% of all), similar ones and a draw of the others.
PRMT1 FP inh = blocks human protein arginine methyltransferase 1. recombinant PRMT1, activity-based probe fluorescence polarization. Q99873. inhibition, % at 2.79 µM. hit rate 1.3% among 370,000;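 active = inhibition above about 21% made by adding two undisclosed values, limit read from the data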
SIAE primary = inhibitors of human sialic acid acetylesterase SIAE; Q9HAT2; SIAE FP-Rh probe binding, fluorescence polarization; inhibition, % at 9.66 µM; hit rate 0.69% among 370,000;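 active = inhibition above a cutoff: mean of compounds within the control limits plus 3 SD of those, cut at about 17% in these data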
Target sequence (Q9HAT2 whole entry, looked up): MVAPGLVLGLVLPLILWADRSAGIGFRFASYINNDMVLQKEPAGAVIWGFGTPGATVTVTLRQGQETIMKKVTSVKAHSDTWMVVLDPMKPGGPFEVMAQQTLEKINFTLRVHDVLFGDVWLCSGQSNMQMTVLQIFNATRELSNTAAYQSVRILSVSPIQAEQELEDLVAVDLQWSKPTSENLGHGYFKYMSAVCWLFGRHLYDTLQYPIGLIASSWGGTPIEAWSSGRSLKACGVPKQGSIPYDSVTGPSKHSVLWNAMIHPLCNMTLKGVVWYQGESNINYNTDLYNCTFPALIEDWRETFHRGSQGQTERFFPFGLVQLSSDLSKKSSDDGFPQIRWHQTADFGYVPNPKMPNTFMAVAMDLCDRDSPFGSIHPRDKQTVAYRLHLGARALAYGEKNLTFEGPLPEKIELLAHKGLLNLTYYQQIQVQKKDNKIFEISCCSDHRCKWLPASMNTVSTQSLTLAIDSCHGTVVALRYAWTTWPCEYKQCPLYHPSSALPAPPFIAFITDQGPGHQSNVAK
HTRA1 inhibitor = blocks human HTRA1 serine peptidase; hit rate 0.5% among 340,000; AID 504803; Q92743; inhibition, % at 5.96 µM; recombinant HTRA1, FP-rhodamine activity-based probe, fluorescence polarization; in the data active = inhibition above about 36%
mABHD4 FP = ABHD4 (mouse) inhibition, primary FP screen; Q8VD66; hit rate 0.54% among 370,000; AID 720543; inhibition, % at 8.92 µM; purified mABHD4, FP-Rh probe fluorescence polarization;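 active = inhibition exceeding the mean over every tested compound plus 3 SD, cut at about 30% in these data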
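assay system = mABHD4 protein | compound dosing = single nominal dose of 8.92 µM, 0.89% DMSO final | read-out basis = percent inhibition of probe binding, normalized to plate controls | schedule = Enzyme–compound pre-incubation 45 min, then probe 60 min, both 25 °C | detection = fluorescence polarization, excitation 525 nm, emission 598 nm, BODIPY TMR filters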
JMJD2C inh = blocks human GASC-1 demethylase activity; Q9H3R0; GST-JMJD2C(1-420) H3K9me3 demethylation, DELFIA europium; inhibition, % at 2.35 µM; hit rate 0.069% among 330,000; AID 2099;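 active = more than half of a compound's replicate wells show inhibition beyond 50%, single wells judged on their own value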;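 note: signal counts dimethyl H3K9 product captured on neutravidin plate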
PRMT1 inh conf = confirmation of human PRMT1 inhibitors; AID 687036; recombinant His-PRMT1, activity-based probe fluorescence polarization; shares compounds with PRMT1 FP inh; inhibition, % at 2.79 µM; hit rate 42% among 3,300;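 active = mean inhibition across replicates above the hit cutoff derived for the earlier primary screen, cut at about 22% in these data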
Hits are given with their value; - = inactive; . = no result shown.

SMILES	PRMT1 FP inh	SIAE primary	HTRA1 inhibitor	mABHD4 FP	JMJD2C inh	PRMT1 inh conf
Cc1cc[n+](-c2[nH]c(=O)sc2/C=N/N=C(\[O-])c2ccccc2)cc1C	62.4	-	-	-	-	38.3
O=C(O)C1Nc2c(C(=O)N3CCOCC3)cccc2C2C=CCC12 (stereo not drawn)	.	.	-	.	-	.
COc1cc2cc(CN(Cc3nnnn3Cc3ccco3)C3CCCCC3)c(=O)[nH]c2cc1OC	29	-	-	-	-	-
CCCc1cc(CN2CCOCC2)c(O)c(CN2CCOCC2)c1O	64	-	-	-	.	64
CC(C)=C1C2C=CC1C1C(=O)N(c3ccc4c(c3)OCO4)C(=O)C21 (stereo not drawn)	73	-	-	-	-	-
CCCCNC(=O)C[C@H]1C[C@@]2(C(=O)OC)C(=C[C@H](C(C)C)O[C@@H]2C2CC2)N(CCc2ccc(OC)c(OC)c2)C1=O	-	-	.	-	.	.
O=C(OCc1cn(Cc2c(F)cccc2F)nn1)N1CCOCC1	-	-	.	-	.	.
CC1(C)Cc2c(C#N)c(N)sc(=S)c2CO1	46.1	-	-	-	-	-
O=C(O)c1cccc(Cn2c(Cl)c(/C=N/NC(=O)c3ccccc3)sc2=O)c1	-	-	-	-	-	.
CCOC(=O)c1ccc(NC(=S)N2CCSC2c2c(F)cc(F)cc2F)cc1 (stereo not drawn)	89	-	-	-	-	-
COc1cc(C(c2nnnn2C(C)(C)C)N2CCN(c3nc4ccccc4s3)CC2)ccc1O (stereo not drawn)	44.1	-	-	-	-	31.2
CC(=O)N(c1ccccc1C)C1CCCC1	-	-	-	-	-	.
O=C(CCCc1nc2ccccc2s1)Nc1nccs1	41	-	-	-	-	-
O=C1CC(=O)N(C2CCCCC2)C(=O)N1c1ccccc1S(=O)(=O)Oc1ccccc1	-	-	.	-	.	.
COC(=O)[C@]12C[C@H](CC(=O)N3CCSCC3)C(=O)N(Cc3cccc4ccccc34)C1=C[C@H](C(C)(C)C)O[C@@H]2C	-	-	.	-	.	.
C=CCn1c(C)cc(C(=O)CSc2ccc(NC(C)=O)cc2)c1C	-	-	-	-	-	.
O=C(O)c1ccccc1SC1CC(=O)N(c2ccc3c(c2)OCO3)C1=O (stereo not drawn)	56.2	-	-	-	-	30.0
COc1ccc(C(C(=O)NC(C)(C)C)n2c(=O)c(-c3ccco3)nc3ccccc32)cc1 (stereo not drawn)	31.1	-	.	-	.	-
CC1=C(C(=O)Nc2ccccc2)C2(CCCCC2)C(C#N)=C(S)N1	26	-	-	-	-	25
S=c1[nH]nc(-c2n[nH]c3c2CCC3)n1N=Cc1c2ccccc2cc2ccccc12	50.0	-	.	-	.	48.8
COCCn1c(C)cc(C(=O)CSc2ccc3ccccc3n2)c1C	35.3	-	-	-	-	-
CCN(CC)c1nc(C)c2c(c1C#N)CC(C)(C)OC2	-	-	-	-	-	.
CCOc1cccc(=O)c2c(C)n(CC(=O)c3ccccc3)c(C)c12	-	-	-	-	-	.
OC(c1ccccc1)(c1ccccc1)C1CCN(CCCOc2ccc(Cl)cc2)CC1	-	-	.	-	.	.
O=C(NN=Cc1ccccc1C(=O)O)C(=O)NN=Cc1ccccc1C(=O)O	103.9	-	-	-	.	-
SMILES	PRMT1 FP inh	SIAE primary	HTRA1 inhibitor	mABHD4 FP	JMJD2C inh	PRMT1 inh conf
O=C(Nc1nc2ncccn2c1-c1ccc(C(F)(F)F)cc1)C1CC1	-	-	.	-	.	.
COc1ccc(-c2cc(C(=O)N/N=C/c3cc(OC)c(OC)cc3OC)c3ccccc3n2)cc1	-	-	.	-	-	.
CC(C)C[C@H]1COc2c(Cl)cccc2S(=O)(=O)N1	-	-	.	-	.	.
CCC(CC)C(C(=O)NCc1ccccc1)N1CCN(c2cccc(C)c2C)CC1 (stereo not drawn)	-	-	.	-	.	.
O=C(COC(=O)CNC(=O)c1ccco1)Nc1ncc(Cl)cc1Cl	35.2	-	-	-	-	-
Cc1c(/C=N\NC(=O)C2COc3ccccc3O2)c2ccccc2n1C (stereo not drawn)	-	-	-	-	-	.
